Results reported in ChEMBL document CHEMBL4373711, “Development of 3,5-Dinitrophenyl-Containing 1,2,4-Triazoles and Their Trifluoromethyl Analogues as Highly Efficient Antitubercular Agents Inhibiting Decaprenylphosphoryl-β-d-ribofuranose 2'-Oxidase” (J Med Chem, 2019).
Converted amounts (≈) assume the structure as drawn.

Legend:
[1] = tested on: Mycobacterium tuberculosis; experiment: Antimycobacterial activity against multi-drug resistant Mycobacterium tuberculosis Praha 1 after 14 days; assay type: functional; conditions: Praha 1, 336 h
Method in brief: (§1)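 M. tuberculosis strains (H37Rv and clinical MDR/XDR isolates) tested by microdilution in Šula's semisynthetic medium. Compounds were dissolved in DMSO and tested at 32 to 0.03 µM in twofold steps. Inoculum was a 1.0 McFarland suspension diluted 10-3. Plates were incubated at 37 °C and read at 14 and 21 days.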

[2] = tested on: Mycobacterium tuberculosis; experiment: Antimycobacterial activity against multi-drug resistant Mycobacterium tuberculosis Praha 1 after 21 days; assay type: functional; conditions: Praha 1, 504 h; method in brief: as §1
[3] = tested on: Mycobacterium tuberculosis; experiment: Antimycobacterial activity against multi-drug resistant Mycobacterium tuberculosis Praha 4 after 14 days; conditions: Praha 4, 336 h
[4] = tested on: Mycobacterium tuberculosis; experiment: Antimycobacterial activity against multi-drug resistant Mycobacterium tuberculosis Praha 4 after 21 days; assay type: functional; conditions: Praha 4, 504 h; method in brief: as §1
[5] = tested on: Mycobacterium tuberculosis; experiment: Antimycobacterial activity against multi-drug resistant Mycobacterium tuberculosis 9449/2007 after 21 days; assay type: functional; conditions: 9449/2007, 504 h; method in brief: as §1
[6] = tested on: Mycobacterium tuberculosis; experiment: Antimycobacterial activity against multi-drug resistant Mycobacterium tuberculosis 9449/2007 after 14 days; assay type: functional; conditions: 9449/2007, 336 h; method in brief: as §1
[7] = tested on: Mycobacterium tuberculosis; experiment: Antimycobacterial activity against multi-drug resistant Mycobacterium tuberculosis 234/2005 after 21 days; assay type: functional; conditions: 234/2005, 504 h; method in brief: as §1
[8] = tested on: Mycobacterium tuberculosis; experiment: Antimycobacterial activity against multi-drug resistant Mycobacterium tuberculosis 7357/1998 after 21 days; assay type: functional; conditions: 7357/1998, 504 h; method in brief: as §1
[9] = tested on: Mycobacterium tuberculosis; experiment: Antimycobacterial activity against multi-drug resistant Mycobacterium tuberculosis 7357/1998 after 14 days; assay type: functional; conditions: 7357/1998, 336 h; method in brief: as §1
[10] = tested on: Mycobacterium tuberculosis; experiment: Antimycobacterial activity against multi-drug resistant Mycobacterium tuberculosis 8666/2010 after 14 days; assay type: functional; conditions: 8666/2010, 336 h; method in brief: as §1
[11] = tested on: Mycobacterium tuberculosis; experiment: Antimycobacterial activity against multi-drug resistant Mycobacterium tuberculosis 8666/2010 after 21 days; assay type: functional; conditions: 8666/2010, 504 h; method in brief: as §1
[12] = Selectivity index, ratio of IC50 for human HepG2 cells to MIC>99 for antimycobacterial activity against multi-drug resistant Mycobacterium tuberculosis Praha 1 after 14 days; assay type: toxicity; conditions: read-out: Selectivity Index
Method in brief: (§2)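 SI from HepG2 IC50 and M. tuberculosis MIC. HepG2 cells: DMEM + 10% FBS + 1 mM pyruvate, 10,000/well, 48 h treatment, 0.1% DMSO and 10% SDS controls, MTS absorbance at 490 nm.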

[13] = Selectivity index, ratio of IC50 for human HepG2 cells to MIC>99 for antimycobacterial activity against multi-drug resistant Mycobacterium tuberculosis Praha 1 after 21 days; assay type: toxicity; conditions: read-out: Selectivity Index; method in brief: as §2
[14] = Selectivity index, ratio of IC50 for human HepG2 cells to MIC>99 for antimycobacterial activity against multi-drug resistant Mycobacterium tuberculosis Praha 4 after 14 days; assay type: toxicity; conditions: read-out: Selectivity Index; method in brief: as §2
[15] = Selectivity index, ratio of IC50 for human HepG2 cells to MIC>99 for antimycobacterial activity against multi-drug resistant Mycobacterium tuberculosis Praha 4 after 21 days; assay type: toxicity; conditions: read-out: Selectivity Index; method in brief: as §2
[16] = Selectivity index, ratio of IC50 for human HepG2 cells to MIC>99 for antimycobacterial activity against multi-drug resistant Mycobacterium tuberculosis 9449/2007 after 21 days; assay type: toxicity; conditions: read-out: Selectivity Index; method in brief: as §2
[17] = Selectivity index, ratio of IC50 for human HepG2 cells to MIC>99 for antimycobacterial activity against multi-drug resistant Mycobacterium tuberculosis 9449/2007 after 14 days; assay type: toxicity; conditions: read-out: Selectivity Index; method in brief: as §2
[18] = Selectivity index, ratio of IC50 for human HepG2 cells to MIC>99 for antimycobacterial activity against multi-drug resistant Mycobacterium tuberculosis 234/2005 after 14 days; assay type: toxicity; conditions: read-out: Selectivity Index; method in brief: as §2
[19] = Selectivity index, ratio of IC50 for human HepG2 cells to MIC>99 for antimycobacterial activity against multi-drug resistant Mycobacterium tuberculosis 234/2005 after 21 days; assay type: toxicity; conditions: read-out: Selectivity Index; method in brief: as §2
[20] = Selectivity index, ratio of IC50 for human HepG2 cells to MIC>99 for antimycobacterial activity against multi-drug resistant Mycobacterium tuberculosis 7357/1998 after 21 days; assay type: toxicity; conditions: read-out: Selectivity Index; method in brief: as §2
[21] = Selectivity index, ratio of IC50 for human HepG2 cells to MIC>99 for antimycobacterial activity against multi-drug resistant Mycobacterium tuberculosis 7357/1998 after 14 days; assay type: toxicity; conditions: read-out: Selectivity Index; method in brief: as §2
[22] = Selectivity index, ratio of IC50 for human HepG2 cells to MIC>99 for antimycobacterial activity against multi-drug resistant Mycobacterium tuberculosis 8666/2010 after 14 days; assay type: toxicity; conditions: read-out: Selectivity Index; method in brief: as §2
[23] = Selectivity index, ratio of IC50 for human HepG2 cells to MIC>99 for antimycobacterial activity against multi-drug resistant Mycobacterium tuberculosis 8666/2010 after 21 days; assay type: toxicity; conditions: read-out: Selectivity Index; method in brief: as §2
[24] = Selectivity index, ratio of IC50 for human A431 cells to MIC>99 for antimycobacterial activity against multi-drug resistant Mycobacterium tuberculosis Praha 1 after 14 days; assay type: toxicity; conditions: read-out: Selectivity Index
[25] = Selectivity index, ratio of IC50 for human A431 cells to MIC>99 for antimycobacterial activity against multi-drug resistant Mycobacterium tuberculosis Praha 1 after 21 days; assay type: toxicity; conditions: read-out: Selectivity Index
[26] = Selectivity index, ratio of IC50 for human A431 cells to MIC>99 for antimycobacterial activity against multi-drug resistant Mycobacterium tuberculosis Praha 4 after 14 days; assay type: toxicity; conditions: read-out: Selectivity Index
[27] = Selectivity index, ratio of IC50 for human A431 cells to MIC>99 for antimycobacterial activity against multi-drug resistant Mycobacterium tuberculosis Praha 4 after 21 days; assay type: toxicity; conditions: read-out: Selectivity Index
Method in brief: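 SI from A431 IC50 and M. tuberculosis MIC. A431 cells: DMEM + 10% FBS, seeded 10,000/well, treated after 24 h for 48 h, 0.1% DMSO (100%) and 10% SDS (0%) controls, MTS absorbance at 490 nm.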

[28] = Selectivity index, ratio of IC50 for human A431 cells to MIC>99 for antimycobacterial activity against multi-drug resistant Mycobacterium tuberculosis 9449/2007 after 21 days; assay type: toxicity; conditions: read-out: Selectivity Index
[29] = Selectivity index, ratio of IC50 for human A431 cells to MIC>99 for antimycobacterial activity against multi-drug resistant Mycobacterium tuberculosis 9449/2007 after 14 days; assay type: toxicity; conditions: read-out: Selectivity Index
[30] = Selectivity index, ratio of IC50 for human A431 cells to MIC>99 for antimycobacterial activity against multi-drug resistant Mycobacterium tuberculosis 234/2005 after 14 days; assay type: toxicity; conditions: read-out: Selectivity Index
[31] = Selectivity index, ratio of IC50 for human A431 cells to MIC>99 for antimycobacterial activity against multi-drug resistant Mycobacterium tuberculosis 234/2005 after 21 days; assay type: toxicity; conditions: read-out: Selectivity Index
[32] = Selectivity index, ratio of IC50 for human A431 cells to MIC>99 for antimycobacterial activity against multi-drug resistant Mycobacterium tuberculosis 7357/1998 after 21 days; assay type: toxicity; conditions: read-out: Selectivity Index
[33] = Selectivity index, ratio of IC50 for human A431 cells to MIC>99 for antimycobacterial activity against multi-drug resistant Mycobacterium tuberculosis 7357/1998 after 14 days; assay type: toxicity; conditions: read-out: Selectivity Index
[34] = Selectivity index, ratio of IC50 for human A431 cells to MIC>99 for antimycobacterial activity against multi-drug resistant Mycobacterium tuberculosis 8666/2010 after 14 days; assay type: toxicity; conditions: read-out: Selectivity Index
[35] = Selectivity index, ratio of IC50 for human A431 cells to MIC>99 for antimycobacterial activity against multi-drug resistant Mycobacterium tuberculosis 8666/2010 after 21 days; assay type: toxicity; conditions: read-out: Selectivity Index
[36] = tested on: Mycobacterium tuberculosis; experiment: microbe, parasite or virus in culture; conditions: 234/2005, 336 h

## O=[N+]([O-])c1cc(-c2nnc(SCc3ccccc3)n2Cc2ccccc2)cc(C(F)(F)F)c1
[1]
  MIC99: 0.06 µM (≈ 0.0282 µg/mL)
[2]
  MIC99: 0.06 µM (≈ 0.0282 µg/mL)
[3]
  MIC99: 0.06 µM (≈ 0.0282 µg/mL)
[4]
  MIC99: 0.06 µM (≈ 0.0282 µg/mL)
[5]
  MIC99: 0.06 µM (≈ 0.0282 µg/mL)
[6]
  MIC99: 0.125 µM (≈ 0.0588 µg/mL)
[7]
  MIC99: 0.06 µM (≈ 0.0282 µg/mL)
[8]
  MIC99: 0.06 µM (≈ 0.0282 µg/mL)
[9]
  MIC99: 0.06 µM (≈ 0.0282 µg/mL)
[10]
  MIC99: 0.06 µM (≈ 0.0282 µg/mL)
[11]
  MIC99: 0.125 µM (≈ 0.0588 µg/mL)
[12]
  selectivity ratio at 336 h: > 100
[13]
  selectivity ratio at 504 h: > 100
[14]
  selectivity ratio at 336 h: > 100
[15]
  selectivity ratio at 504 h: > 100
[16]
  selectivity ratio at 504 h: > 100
[17]
  selectivity ratio at 336 h: > 100
[18]
  selectivity ratio at 336 h: > 100
[19]
  selectivity ratio at 504 h: > 100
[20]
  selectivity ratio at 504 h: > 100
[21]
  selectivity ratio at 336 h: > 100
[22]
  selectivity ratio at 336 h: > 100
[23]
  selectivity ratio at 504 h: > 100
[24]
  selectivity ratio at 336 h: > 100
[25]
  selectivity ratio at 504 h: > 100
[26]
  selectivity ratio at 336 h: > 100
[27]
  selectivity ratio at 504 h: > 100
[28]
  selectivity ratio at 504 h: > 100
[29]
  selectivity ratio at 336 h: > 100
[30]
  selectivity ratio at 336 h: > 100
[31]
  selectivity ratio at 504 h: > 100
[32]
  selectivity ratio at 504 h: > 100
[33]
  selectivity ratio at 336 h: > 100
[34]
  selectivity ratio at 336 h: > 100
[35]
  selectivity ratio at 504 h: > 100
[36]
  MIC99: 0.06 µM (≈ 0.0282 µg/mL)
